Measurements reported in ChEMBL document CHEMBL3872265, “Structure-activity relationship of the inhibitory effects of flavonoids on nitric oxide production in RAW264.7 cells” (Bioorg Med Chem, 2017).

How the values were obtained:
RAW264.7 [1] = experiment: Inhibition of LPS/INF-gamma-stimulated nitric oxide production in mouse RAW264.7 cells measured after 16 hrs; type: functional, cell-based; details: RAW264.7, 16 h
Summary of the method: (§1)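 RAW264.7 murine macrophages were co-stimulated with LPS (100 ng/mL) plus IFN-γ (0.33 ng/mL) in the presence of test compound. Nitrite released into the medium was quantified by the Griess method as a measure of NO. Cell viability was read in parallel with AlamarBlue reagent.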

Peritoneal macrophage = experiment: Inhibition of LPS-stimulated nitric oxide production in ddy mouse peritoneal macrophages measured after 20 hrs by Greiss method; type: functional
[2] = Cytotoxicity against LPS-stimulated mouse RAW264.7 cells assessed as cell viability at 100 uM by alamar blue assay relative to control; type: toxicity; details: LPS-stimulated RAW264.7 cells, read-out: Activity
Summary of the method: (§2)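 This variant stimulated RAW264.7 murine macrophages with LPS alone, without IFN-γ, in the presence of test compound. Released nitrite was measured by the Griess method to quantify NO production. Cell viability was assessed with AlamarBlue reagent.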

RAW264.7 [3] = experiment: Inhibition of LPS/INF-gamma-stimulated nitric oxide production in mouse RAW264.7 cells by Greiss method; type: functional, cell-based; summary of the method: as §1
RAW264.7 [4] = experiment: Inhibition of LPS-stimulated nitric oxide production in mouse RAW264.7 cells by Greiss method; type: functional, cell-based; summary of the method: as §2
[5] = Cytotoxicity against LPS/INF-gamma-stimulated mouse RAW264.7 cells assessed as cell viability at 100 uM by alamar blue assay relative to control; type: toxicity; details: LPS/INF-gamma-stimulated RAW264.7 cells, read-out: Activity; summary of the method: as §1

Compound | IC50 (RAW264.7 [1]) | IC50 (Peritoneal macrophage) | also measured
O=C1C[C@@H](c2cc(O)cc(O)c2)Oc2cc(O)cc(O)c21 | 12 µM |  | 
O=c1cc(-c2ccc(O)cc2)oc2cc(O)ccc12 |  | 14 µM | 
O=c1cc(-c2ccc(O)c(O)c2)oc2cc(O)ccc12 |  | 26 µM | 
COc1c(O)cc([C@H]2Oc3cc(O)ccc3C(=O)[C@@H]2O)cc1O | > 100 µM |  | 
O=C1C[C@@H](c2cc(O)c(O)c(O)c2)Oc2cc(O)ccc21 | > 100 µM |  | 
COc1cc(-c2cc(=O)c3c(O)cc(O)cc3o2)cc(O)c1OC |  |  | viability at 100 µM [2]: 106%; IC50 (RAW264.7 [3]): 18.2 µM; IC50 (RAW264.7 [4]): 6.9 µM; viability at 100 µM [5]: 96%
COc1c(O)cc(-c2oc3cc(O)ccc3c(=O)c2O)cc1O | 14 µM |  | 
COc1cc(-c2oc3cc(O)ccc3c(=O)c2O)cc(OC)c1O | 63 µM |  | 
COc1c(O)cc(-c2cc(=O)c3c(O)cc(O)cc3o2)cc1O |  |  | viability at 100 µM [2]: 112%; IC50 (RAW264.7 [3]): 59.3 µM; IC50 (RAW264.7 [4]): 37 µM; viability at 100 µM [5]: 119%
COc1cc([C@H]2Oc3cc(O)ccc3C(=O)[C@@H]2O)cc(OC)c1O | > 100 µM |  | 
O=C1c2ccc(O)cc2O[C@H](c2cc(O)c(O)c(O)c2)[C@H]1O | > 100 µM |  | 
COc1ccc(-c2cc(=O)c3c(O)cc(O)cc3o2)cc1OC |  |  | viability at 100 µM [2]: 112%; IC50 (RAW264.7 [3]): 17 µM; IC50 (RAW264.7 [4]): 5 µM; viability at 100 µM [5]: 109%
COc1ccc(-c2cc(=O)c3c(O)cc(O)cc3o2)cc1 [ACACETIN] |  |  | viability at 100 µM [2]: 99%; IC50 (RAW264.7 [3]): 53.7 µM; IC50 (RAW264.7 [4]): 27.7 µM; viability at 100 µM [5]: 115%
O=c1cc(-c2ccc(O)cc2)oc2cc(O)cc(O)c12 [APIGENIN] | 14 µM | 7.7 µM | 
O=C1c2c(O)cc(O)cc2O[C@H](c2ccc(O)cc2)[C@H]1O [DIHYDROKAEMPFEROL] | > 100 µM |  | 
COc1ccc(-c2cc(=O)c3c(O)cc(O)cc3o2)cc1O [DIOSMETIN] |  | 8.9 µM | IC50 (RAW264.7 [3]): 32.2 µM; IC50 (RAW264.7 [4]): 16.7 µM
O=C1C[C@@H](c2ccc(O)c(O)c2)Oc2cc(O)cc(O)c21 [ERIODICTYOL] |  | > 100 µM | 
O=c1c(O)c(-c2ccc(O)cc2)oc2cc(O)cc(O)c12 [KAEMPFEROL] | 15 µM | 29 µM | viability at 100 µM [2]: 141%; IC50 (RAW264.7 [3]): 17 µM; IC50 (RAW264.7 [4]): 13.4 µM; viability at 100 µM [5]: 138%
O=C1C[C@@H](c2ccc(O)cc2)Oc2cc(O)ccc21 [LIQUIRTIGENIN] |  | 85 µM | 
O=c1cc(-c2ccc(O)c(O)c2)oc2cc(O)cc(O)c12 [LUTEOLIN] |  | 20 µM | 
COc1c(O)cc(-c2oc3cc(O)cc(O)c3c(=O)c2O)cc1O [MEARNSETIN] |  | 84 µM | 
O=c1c(O)c(-c2cc(O)c(O)c(O)c2)oc2cc(O)cc(O)c12 [MYRICETIN] |  | 99 µM | 
O=C1C[C@@H](c2ccc(O)cc2)Oc2cc(O)cc(O)c21 [NARINGENIN] | 60 µM |  | 
O=c1c(O)c(-c2ccc(O)c(O)c2)oc2cc(O)cc(O)c12 [QUERCETIN] |  | 36 µM | 
O=c1c(O)c(-c2cc(O)c(O)c(O)c2)oc2cc(O)ccc12 [ROBINETIN] | 42 µM |  | 
COc1ccc(-c2oc3cc(O)cc(O)c3c(=O)c2O)cc1O [TAMARIXETIN] |  | 25 µM | 
COc1cc(-c2cc(=O)c3c(O)cc(O)cc3o2)cc(OC)c1O [TRICIN] | 8 µM |  | 
